{"source": "ChEMBL document CHEMBL1124002", "about": "“Antiallergy agents. 1. Substituted 1,8-naphthyridin-2(1H)-ones as inhibitors of SRS-A release” (J Med Chem, 1988)", "key": {"[1]": {"system": "Cavia porcellus", "assay": "Percent inhibition of bronchospasm when administered at a dose of 1 mg/kg in guinea pig", "format": "functional", "details": "Bronchiole", "outline": "(§1)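 Ovalbumin-sensitized, anesthetized guinea pigs received iv propranolol 1 mg/kg, indomethacin 5 mg/kg and mepyramine 2 mg/kg, then a 0.5 min aerosol challenge with 0.5% ovalbumin 15 min later. The agent was given intravenously. The rise in inflation pressure was scored as % inhibition of bronchospasm.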"}, "[2]": {"system": "Cavia porcellus", "assay": "Percent inhibition of bronchospasm when administered at a dose of 2.5 mg/kg in guinea pig", "format": "functional", "details": "Bronchiole", "outline": "as §1"}, "[3]": {"system": "Cavia porcellus", "assay": "Percent inhibition of bronchospasm when administered at a dose of 5 mg/kg in guinea pig", "format": "functional", "details": "Bronchiole", "outline": "as §1"}, "[4]": {"species": "Cavia porcellus", "assay": "Inhibitory activity against sulfidopeptide leukotriene release in guinea pig", "format": "functional"}, "[5]": {"system": "Cavia porcellus", "assay": "Effective oral dose required to inhibit bronchospasm in guinea pig", "format": "functional", "details": "Bronchiole", "outline": "(§2)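 Guinea pigs were sensitized with ovalbumin and used 3-4 weeks later. They were fasted and anesthetized with dialurethane ip. Compounds were given orally 2 h before challenge. Propranolol 1 mg/kg, indomethacin 5 mg/kg and mepyramine 2 mg/kg were given iv 15 min before a 0.5 min aerosol of 0.5% ovalbumin through the tracheal cannula. The rise in inflation pressure measured bronchoconstriction. Results are % inhibition, 4-5 animals per group.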"}, "[6]": {"species": "Cavia porcellus", "assay": "Percent inhibition of SRS-A release in vitro at a dose of 10 uM in guinea pig", "format": "functional", "outline": "(§3)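 Male Hartley guinea pigs were sensitized with ovalbumin (5 mg ip + 5 mg sc on day 1, 5 mg ip on day 4). About 400 mg chopped lung was preincubated with compound for 12 min at 37 °C in Tyrode's with 10 mM cysteine, then challenged with 20 μg/mL ovalbumin (final) for 0.25 h. SRS-A in ethanol-extracted supernatant was bioassayed on mepyramine-treated ileum against a rat SRS-A standard. Results are % inhibition versus vehicle, from 3-4 lungs.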"}, "[7]": {"species": "Cavia porcellus", "assay": "Inhibitory activity against SRS-A release in guinea pig; 0.01-19 uM", "format": "functional", "outline": "as §3"}, "[8]": {"system": "Cavia porcellus", "assay": "Percent inhibition of bronchospasm in vivo at a dose of 12.5 mg/kg in guinea pig", "format": "functional", "details": "Bronchiole", "outline": "as §2"}, "[9]": {"system": "Cavia porcellus", "assay": "Percent inhibition of bronchospasm in vivo at oral dose of 25 mg/kg in guinea pig"}, "[10]": {"system": "Cavia porcellus", "assay": "Percent inhibition of bronchospasm in vivo for a dose of 5 mg/kg in guinea pig", "format": "functional", "details": "Bronchiole, read-out: Inhibition", "outline": "as §1"}, "[11]": {"system": "Cavia porcellus", "assay": "Percent inhibition of bronchospasm administered intravenously at a dose of 5 mg/kg in guinea pig", "format": "functional", "details": "Bronchiole, route intravenous", "outline": "as §1"}, "[12]": {"species": "Cavia porcellus", "assay": "Inhibitory activity against SRS-A release in guinea pig; 0.05-14 uM", "format": "functional", "outline": "as §3"}, "[13]": {"system": "Cavia porcellus", "assay": "Effective oral dose required to inhibit bronchospasm in guinea pig; 0.9-12.8 mg/kg", "format": "functional", "details": "Bronchiole", "outline": "as §2"}, "[14]": {"system": "Cavia porcellus", "assay": "Percent inhibition of bronchospasm in vivo at a dose of 25 mg/kg in guinea pig", "format": "functional", "details": "Bronchiole", "outline": "as §2"}, "[15]": {"species": "Cavia porcellus", "assay": "Compound was tested for th inhibition of SRS-A production in guinea pig lung", "format": "functional", "outline": "(§4)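 Antigen-challenged lung fragments from sensitized guinea pigs were treated with 10 μM test agent or DMSO vehicle 12 min before challenge. Tyrode's contained 10 mM cysteine and 10 μM indomethacin. SRS-A in ethanol extracts was bioassayed on guinea pig ileum and given as units/g, mean ± SEM of 4 lungs. A paired t test compared treatment with vehicle.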"}, "[16]": {"species": "Cavia porcellus", "assay": "Inhibitory activity against SRS-A release in guinea pig; 0.7-2 uM", "format": "functional", "outline": "as §3"}, "[17]": {"system": "Cavia porcellus", "assay": "Effective oral dose required to inhibit bronchospasm in guinea pig; 1.3-7.6 mg/kg", "format": "functional", "details": "Bronchiole", "outline": "as §2"}, "[18]": {"species": "Cavia porcellus", "assay": "Production of LTD4 in guinea pig lung", "format": "functional", "outline": "(§5)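 Lung fragments pooled from four sensitized guinea pigs were challenged in 0.4 g aliquots with antigen, with 10 μM test agent or DMSO vehicle added 12 min before challenge. Tyrode's held 10 mM cysteine and 10 μM indomethacin. Ethanol extracts were pooled, solvent-partitioned and run on reverse-phase HPLC with UV 280 nm. LTD4 was quantified against an LTC4 standard curve (10-200 pmol) as pmol/g.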"}, "[19]": {"species": "Cavia porcellus", "assay": "Production of SRS-A in guinea pig lung", "format": "functional", "outline": "as §4"}, "[20]": {"species": "Mus musculus", "assay": "Compound was tested in vitro in cloned murine mast cell (MC-9) for the inhibition of production of leukotriene products at 50 uM concentration; No inhibition", "format": "functional"}, "[21]": {"species": "Rattus norvegicus", "assay": "Compound was tested in vitro in rat polymorphonuclear leucocyte for the inhibition of production of leukotriene products at 50 uM concentration; No inhibition", "format": "functional"}, "[22]": {"species": "Cavia porcellus", "assay": "Compound was tested for th inhibition of LTD4 production in guinea pig lung", "format": "functional", "outline": "as §5"}, "[23]": {"system": "Cavia porcellus", "assay": "Percent inhibition of bronchospasm, when administered orally at a dose of 160 mg/kg to guinea pig", "format": "functional", "details": "Bronchiole, route oral", "outline": "(§6)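 Male Hartley guinea pigs were sensitized with ovalbumin (5 mg ip plus 5 mg sc on day 1, 5 mg ip on day 4) and used 3-4 weeks later, fasted overnight and given dialurethane ip. They were dosed orally 2 h before challenge and given iv propranolol 1 mg/kg, indomethacin 5 mg/kg and mepyramine 2 mg/kg. Fifteen minutes later, 0.5% ovalbumin aerosol was delivered for 0.5 min via tracheal cannula. Read-out was increased inflation pressure, as mean % inhibition from 4-5 animals.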"}, "[24]": {"system": "Cavia porcellus", "assay": "Percent inhibition of bronchospasm, when administered orally at a dose of 18 mg/kg in guinea pig", "format": "functional", "details": "Bronchiole, route oral", "outline": "as §6"}, "[25]": {"system": "Cavia porcellus", "assay": "Percent inhibition of bronchospasm, when administered orally at a dose of 53 mg/kg in guinea pig", "format": "functional", "details": "Bronchiole, route oral", "outline": "as §6"}, "[26]": {"species": "Cavia porcellus", "assay": "Percent inhibition of SRS-A release in vitro at a dose of 3 uM in guinea pig", "format": "functional", "outline": "as §3"}}, "note": "Active and inactive are the calls of the source. The calls are words filed in the database; no cut-off is given here."}
{"smiles": "CCCc1c(OCC(O)COc2ccc3c(=O)cc(C(=O)O)oc3c2CCC)ccc(C(C)=O)c1O", "note": "(configuration not stated) [FPL-55712]", "values": [{"measurement": "inhibition in vivo at 1 mg/kg", "setting": "[1]", "result": 32, "unit": "%"}, {"measurement": "inhibition in vivo at 2.5 mg/kg", "setting": "[2]", "result": 57, "unit": "%"}, {"measurement": "inhibition in vivo at 5 mg/kg", "setting": "[3]", "result": 68, "unit": "%"}]}
{"smiles": "C=CCc1c(OC(C)=O)c2cccnc2n(-c2cccc(Cl)c2)c1=O", "values": [{"measurement": "IC50", "setting": "[4]", "result": "~1000", "unit": "nM"}, {"measurement": "ED50", "setting": "[5]", "result": 0.4, "unit": "mg/kg"}, {"measurement": "inhibition at 10 µM", "setting": "[6]", "result": 60, "unit": "%"}]}
{"smiles": "CCCCc1c([O-])c2cccnc2n(-c2ccccc2)c1=O.[Na+]", "values": [{"measurement": "IC50", "setting": "[7]", "result": 240, "unit": "nM"}, {"measurement": "ED50", "setting": "[5]", "result": 14, "unit": "mg/kg"}, {"measurement": "inhibition at 10 µM", "setting": "[6]", "result": 56, "unit": "%"}, {"measurement": "inhibition in vivo at 12.5 mg/kg", "setting": "[8]", "result": 68, "unit": "%"}]}
{"smiles": "C=CCc1c(O)c2cccnc2n(-c2ccccc2)c1=O", "values": [{"measurement": "inhibition at 10 µM", "setting": "[6]", "result": 81, "unit": "%"}, {"measurement": "Inhibition", "setting": "[9]", "result": 85, "unit": "%"}]}
{"smiles": "CCCc1c2c(c(O)c3c(=O)cc(C(=O)O)oc13)CCCC2", "note": "[PROXICROMIL]", "values": [{"measurement": "inhibition in vivo at 5 mg/kg", "setting": "[10]", "result": 0, "unit": "%"}, {"measurement": "inhibition in vivo at 5 mg/kg", "setting": "[11]", "result": 0, "unit": "%"}]}
{"smiles": "C=CCc1c(O)c2cccnc2n(-c2ccccc2OC)c1=O", "values": [{"measurement": "IC50", "setting": "[12]", "result": 980, "unit": "nM"}, {"measurement": "ED50", "setting": "[13]", "result": 3.7, "unit": "mg/kg"}, {"measurement": "inhibition at 10 µM", "setting": "[6]", "result": 69, "unit": "%"}, {"measurement": "inhibition in vivo at 25 mg/kg", "setting": "[14]", "result": 90, "unit": "%"}]}
{"smiles": "C=CCc1c(OC(C)=O)c2cccnc2n(-c2ccccc2)c1=O", "values": [{"measurement": "Inhibition", "setting": "[15]", "result": 69, "unit": "%"}, {"measurement": "IC50", "setting": "[16]", "result": 1100, "unit": "nM"}, {"measurement": "ED50", "setting": "[17]", "result": 2.9, "unit": "mg/kg"}, {"measurement": "LTD4 production at 10 µM", "setting": "[18]", "result": 25, "unit": "pmol/g"}, {"measurement": "SRS-A release at 10 µM", "setting": "[19]", "result": 9.3, "unit": "units/g"}, {"measurement": "inhibition at 10 µM", "setting": "[6]", "result": 73, "unit": "%"}, {"measurement": "inhibition in vivo at 12.5 mg/kg", "setting": "[8]", "result": 84, "unit": "%"}, {"measurement": "Activity", "setting": "[20]", "result": "inactive"}, {"measurement": "Activity", "setting": "[21]", "result": "inactive"}, {"measurement": "Inhibition", "setting": "[22]", "result": 70, "unit": "%"}]}
{"smiles": "Cn1c(=O)c2[nH]cnc2n(C)c1=O", "note": "[AMINOPHYLLINE]", "values": [{"measurement": "inhibition in vivo at 160 mg/kg", "setting": "[23]", "result": 81, "unit": "%"}, {"measurement": "inhibition in vivo at 18 mg/kg", "setting": "[24]", "result": 21, "unit": "%"}, {"measurement": "inhibition in vivo at 53 mg/kg", "setting": "[25]", "result": 55, "unit": "%"}]}
{"smiles": "C=CCc1c(OC(C)=O)c2cccnc2n(-c2ccc(OCc3ccccc3)cc2)c1=O", "values": [{"measurement": "inhibition at 3 µM", "setting": "[26]", "result": 23, "unit": "%"}]}
